Compound activity (PubChem BioAssay)
iPSC survival up: enhancers of single-cell hiPSC survival, primary screen, ATPlite luminescence; 100% = ROCK inhibitor wells, 0% = DMSO; AID 602274, 2012; survival enhancement, % at 20 µM; 0.044% of 360,000 active; in the data active means survival enhancement above about 18%;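 further: cells exposed to compounds for 16 hours before the ATP read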
CHOP inh: inhibitors of CHOP promoter induction, primary screen, cell-based, unfolded protein response, luciferase reporter; inhibition, % at 10 µM; 3.8% of 220,000 active; AID 2732, 2010; CHO-K1 CHOP-promoter luciferase, tunicamycin-induced, 15-18 h;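 active means compounds that reduced the stress-induced luciferase reporter signal by more than about 70% of percent inhibition, limit read from the data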
Cardio protect: cardioprotection against H2O2-induced cell death, primary screen, uHTS, H9c2 cells, ATPLite luminescence. H9c2 cardiomyocytes, H2O2 injury protection, 2 h. protection from H2O2 cell death, % at 20 µM. 0.63% of 360,000 active;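 active means compounds giving at least 50% protection of heart cells from peroxide-induced death in the single-dose screen, raw or plate-pattern-corrected value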
UPR XBP1 act: activators of adaptive XBP1 UPR arm, primary screen, cell-based, CHO-XBP1 luciferase reporter, luminescence, uHTS; IRE1-XBP1 UPR activation; percent of tunicamycin response, DMSO as zero; activation, % at 20 µM; 0.33% of 330,000 active;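 active means versus positive control, 20 µM dose yields 30% or more activation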
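Signal: luciferase luminescence; Assay system: CHO-XBP1 luciferase reporter cells; Amount: one thousand reporter cells per well; Dosing: 20 µM single concentration, DMSO 1%; Benchmarks: high control tunicamycin 10 µg/mL final, low control DMSO vehicle only; Schedule: 6 h compound exposure at 37 °C, 5% CO2; Evaluation: percent activation relative to tunicamycin reference.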
CHOP UPR activ: activators of apoptotic CHOP UPR arm, primary screen, cell-based, CHO-CHOP luciferase reporter, luminescence, uHTS | UPR activation; percent of tunicamycin response over DMSO baseline | activation, % at 10 µM | 0.34% of 330,000 active;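 active means at 10 µM dose, activation of 40% or more, normalized to positive control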
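System: CHO CHOP reporter cells. Amount: 500 cells per well. Buffer or medium: F12 medium, 10% FBS. Compound dosing: one dose, 10 µM in 0.5% DMSO. Incubation: 6 h compound exposure at 37 °C after overnight seeding. Technique: Steady-Glo luciferase luminescence. Benchmarks: tunicamycin and DMSO controls.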
A number is an active result; . = inactive; / = not tested or not shown; ! = a repeat was not active. Many of the other results were omitted from the sample, so hits are more common in it than they were.

SMILES	iPSC survival up	CHOP inh	Cardio protect	UPR XBP1 act	CHOP UPR activ
N#C/C(=C1\CCCN1)c1nc2ccccc2c(=O)[nH]1	.	.	74	.	.
Cc1cc(-c2csc(N)n2)c(C)n1CCc1ccccc1	.	81	.	.	.
CC(C)c1ccc(NC(=O)Cn2c(=O)oc3ccccc32)cc1	.	/	.	.	.
Clc1nssc1=Nc1nncs1	.	/	.	.	.
O=C1c2ccccc2C(c2nnnn2-c2ccc3c(c2)OCCO3)N1Cc1cccnc1 (stereo not given)	.	/	/	/	/
COc1ccc(/C=N/NC(=S)Nc2ccccc2)cc1COc1cccc(C)c1C	.	91	.	.	.
Cc1onc(-c2ccccc2)c1C(=O)Nc1nnc(COc2ccc(Cl)cc2)s1	.	88.7	.	.	.
O=C1NC(Cc2ccc(O)cc2)c2nc3ccc(F)cc3c(=O)n2-c2ncccc21 (stereo not given)	.	/	.	/	/
O=C(NCCc1ccccc1)c1ccc2nc3cc(Cl)ccc3c(=O)n2c1	.	/	.	.	.
O=C(Nc1ccc(F)c(Cl)c1)c1cc(C2CCCCN2C(=O)CCc2ccccc2)on1 (stereo not given)	.	/	.	/	/
O=C(Nc1ccc(N2CCOCC2)c(S(=O)(=O)Nc2ccccc2Cl)c1)c1ccc(F)cc1	.	/	.	.	.
CCCC(=O)NC(=S)Nc1ccc(S(=O)(=O)Nc2ccc(OCC)cc2)cc1	.	.	.	.	.
Cc1cc(C)c2nc(-c3ccccn3)cc(C(=O)NCCc3ccc(S(N)(=O)=O)cc3)c2c1	.	89	.	.	.
O=C(Nc1ccc(OCC(F)(F)C(F)F)c(C(F)(F)F)c1)c1ccccc1	.	/	.	.	.
COc1ccc(NC(=O)C(OC(=O)c2cnccn2)c2ccccc2)cc1Cl (stereo not given)	.	/	.	.	.
Cc1ccc(C)c(NC(=S)NC(NC(=O)Cc2cccc3ccccc23)C(Cl)(Cl)Cl)c1 (stereo not given)	.	79	.	47	52
Cc1ccc(O)c(C(=O)CC(=O)c2ccccc2Cl)c1	.	103	.	.	.
COc1cc2nc(NCC3CCCO3)n3nc(-c4cccnc4)nc3c2cc1OC (stereo not given)	.	.	91	.	.
CC(C)(C)C1CCc2onc(C(=O)Nc3cnn(Cc4ccc(F)cc4)c3)c2C1 (stereo not given)	.	86	.	.	.
Cc1ccc(F)c(S(=O)(=O)NC(=O)C2(C)CCN2C(=O)c2cccc3ccccc23)c1 (stereo not given)	.	/	.	/	/
Cc1cccc(CN2C(=O)N/C(=C/c3ccc(C)s3)C2=O)c1	.	90	.	.	.
COc1ccc(S(=O)(=O)N(C)C[C@H]2Oc3ccc(NS(=O)(=O)c4ccc(F)cc4)cc3C(=O)N([C@H](C)CO)C[C@@H]2C)cc1	.	/	.	.	.
Cc1nc2c(OCc3cc(Cl)cc(Cl)c3)cccn2c1N(C)C(=O)CCC1CCCC1	.	/	.	/	/
Cc1ccc(NC(=O)c2csc(-c3ccccc3)c2C)cc1	.	100	.	/	/
COc1ccccc1N(Cc1ccccc1)S(=O)(=O)c1cccc(C(=O)Nc2cccc(C)n2)c1	.	/	.	.	.
SMILES	iPSC survival up	CHOP inh	Cardio protect	UPR XBP1 act	CHOP UPR activ
Cc1ccc2cc(NC(=O)C3(C)CCN3C(C)C)ccc2n1 (stereo not given)	.	/	.	/	/
Cc1ccccc1-n1c(=O)/c(=C\c2ccco2)s/c1=C(/C#N)C(=O)Nc1ccccc1	.	.	71	.	.
O=C(NCc1ccc2[nH]c3c(c2c1)CCCC3)c1ccc(S(=O)(=O)N2CCCC2)cc1	.	77	.	.	.
CCN(CC)c1ccc(C(=O)NNC(=O)C2CSC3(C)CCC(=O)N23)cc1 (stereo not given)	.	/	.	.	.
CCC(C)C(CO)NCCCn1cnc2c(OCc3ccccc3)ncnc21 (stereo not given)	.	/	.	/	/
CC1(Oc2cccc(C#N)c2)CCN(Cc2ccccc2OC(F)F)C1 (stereo not given)	.	/	.	/	/
COc1cccc(/C=N/NC(=O)CSc2ccccc2C)c1O	.	.	53	.	.
C1=C(CCNc2ncnc3c2[nH]c2ccccc23)CCCC1	.	79.8	.	/	/
CCOC(=O)n1c(=O)n(Cc2c(Cl)cccc2Cl)c2ccccc21	.	72.7	.	.	.
COC(=O)c1cc(C(=O)OCC(=O)N2c3ccccc3NC(=O)C2(C)C)cc([N+](=O)[O-])c1	.	.	58	.	.
COc1ccc(-c2oc3c(c2C#CC2(O)CCCCC2)C(OC)CCC3)cc1 (stereo not given)	.	/	/	/	/
CC1(C)CC(=O)C(CC(=O)c2ccccc2)=C(NN=C(N)N)C1	.	/	.	/	/
CC(=O)Nc1nc(-c2ccccc2)nc(-c2ccccc2OC(C)=O)n1	.	90.4	.	.	.
Cc1ccc2cc(C)c3nnc(SCC(=O)Nc4nc5c(s4)CCCC5)n3c2c1	/	83	/	/	/
COc1cc(-c2cc(NC(C)=O)c3ncc(-c4ccccc4)n3c2)cc(OC)c1OC	.	/	70.2	/	/
COc1ccc(-c2cn3nc(C)c(C)nc3n2)cc1OC	.	/	.	.	.
N#CC1=C2CCCCC2(O)NC1=O (stereo not given)	.	/	.	/	/
Cc1ccc(C(=O)CC(=O)c2ccccc2C)c(O)c1	.	/	.	.	.
CC(C)CC(=O)NC(=S)Nc1ccc(N2CCN(C(=O)c3cccs3)CC2)cc1	.	76.5	.	.	.
Oc1ccc(C(=Nc2ccccc2)c2ccccc2)c(O)c1	.	/	.	/	/
Cc1cc(NC(=S)NC(=O)CC(C)C)ccc1Br	.	83.0	.	.	.
CCOC(=O)C1(C)CCCCCN1C(=O)c1ccc(OC)cc1 (stereo not given)	.	/	.	/	/
COc1ccc(Cl)cc1NC(=O)CN(C)C(=O)Cc1n[nH]c(=O)c2ccccc12	.	/	100.4	.	.
COCCCNC(=O)c1c(N)n(-c2ccc3c(c2)OCO3)c2nc3ccccc3nc12	.	/	.	.	.
CNc1cc(-c2ccc(O)cc2C)ncn1	.	/	.	/	/
SMILES	iPSC survival up	CHOP inh	Cardio protect	UPR XBP1 act	CHOP UPR activ
Cc1nn(C(=O)c2ccco2)c(C)c1Sc1ccc(Cl)cc1	.	72.7	.	.	.
C[C@H](CO)N1C[C@H](C)[C@@H](CN(C)S(=O)(=O)c2ccc(C#N)cc2)OCc2cn(nn2)CCCC1=O	.	/	.	/	/
O=C(Nc1ccccc1)c1ccc(CN2CCc3ccccc3C2)cc1	.	.	.	.	.
O=C(NCC(F)(F)F)c1cc2c(c(-c3cccc(-c4ccccc4F)c3)n1)[C@@H](CCO)N(C(=O)CC1CC1)C2	.	/	/	/	/
O=C1Nc2ccccc2/C1=C\c1cccn1-c1ccc(OC(F)(F)F)cc1	.	93	.	.	.
COc1ccc(-c2nc(N)ncc2-c2csc(C)n2)c(O)c1	.	73	.	.	.
